Shown are actives, neighbours in structure and some others; about 1.5% of the full set was active somewhere.
PKA-R2B act: activators of PKA-R2B holoenzyme, primary screen, biochemical, fluorescence polarization, Cy5-IP20, human; cAMP-dependent protein kinase catalytic subunit beta (Homo sapiens) + cAMP-dependent …; PKA-R2B holoenzyme dissociation; R2B truncated from residue 108, S112A mutant; 0% DMSO only, 100% 113 µM cGMP; activation, % at 11.4 µM; 340,000 compounds, 0.079% hits;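 active = activation above a cutoff set at the mean over all compounds plus 3 SD, cut at about 18% in these data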;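 also: higher means more holoenzyme dissociation and a rise in polarization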
Target sequence (P31323 whole entry, looked up, other chains not shown, the tested form may be a part): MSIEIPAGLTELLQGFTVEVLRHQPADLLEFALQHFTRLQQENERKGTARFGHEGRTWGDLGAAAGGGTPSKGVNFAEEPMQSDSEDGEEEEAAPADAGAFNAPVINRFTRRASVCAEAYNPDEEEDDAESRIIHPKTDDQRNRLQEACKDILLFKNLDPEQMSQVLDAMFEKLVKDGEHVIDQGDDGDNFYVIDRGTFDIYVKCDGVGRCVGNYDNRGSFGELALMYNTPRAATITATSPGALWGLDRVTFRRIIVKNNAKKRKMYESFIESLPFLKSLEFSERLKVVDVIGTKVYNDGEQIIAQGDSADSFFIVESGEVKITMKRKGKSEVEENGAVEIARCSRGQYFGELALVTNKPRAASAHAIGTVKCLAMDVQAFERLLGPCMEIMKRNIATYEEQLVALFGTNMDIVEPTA
CRFBP-R2 block: antagonists of CRF-BP/CRF-R2 complex, primary screen, cell-based, HEK293, calcium dye fluorescence, uHTS; CRF-induced calcium fluorescence; inhibition, % at 11.8 µM; 350,000 compounds, 0.59% hits;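 active = inhibition of the ligand-induced calcium signal above about 50% at the single tested concentration, limit read from the data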
SIRT5 block: SIRT5 desuccinylase inhibitors, primary screen, biochemical, fluorescence imaging, single point, set 5; NAD-dependent protein deacylase sirtuin-5, mitochondrial (Homo sapiens), Q9NXA8; Purified SirT5, succinyl-peptide AMC, trypsin-coupled fluorescence; inhibition, % at 15 µM; 330,000 compounds, 1.1% hits; AID 652115, 2013; in the data active = inhibition above about 15%
PKA-R1A activ: activators of PKA-R1A holoenzyme, primary screen, biochemical, fluorescence polarization, Cy5-IP20, bovine R1A, mouse PKAc. cAMP-dependent protein kinase type I-alpha regulatory subunit (Bos taurus) + …. PKA-R1A dissociation; scaled: DMSO 0%, 113 µM cGMP 100%. activation, % at 11.4 µM. 340,000 compounds, 0.083% hits;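 active = percent activation above the mean of all tested compounds plus 3 SD, cut at about 19% in these data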;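 also: higher means more PKAc released from R1A so a rise in polarization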
S100A4 inh HTS: inhibitors of S100A4-myosin IIA peptide binding, primary screen, biochemical, fluorescence polarization, TAMRA-MyoIIA peptide. AID 652163, 2013. inhibition, % at 10.7 µM. Protein S100-A4 (Homo sapiens), P26447. 360,000 compounds, 0.14% hits;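 active = mean inhibition of at least 70% across replicates, with every replicate also reaching that level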
Target sequence (P26447 whole entry, looked up): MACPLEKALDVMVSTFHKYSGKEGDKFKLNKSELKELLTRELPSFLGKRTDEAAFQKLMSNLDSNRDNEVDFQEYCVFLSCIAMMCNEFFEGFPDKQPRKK
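Compound dosing: one dose per compound; test system: human S100A4 monomer with TAMRA-labelled myosin IIA peptide; probe or stimulus: TAMRA-labelled myosin IIA heavy-chain peptide probe, 5 nM; medium: HEPES buffer with Ca2+, pH 7.2; schedule: 5 min incubation before reading; benchmarks: neutral control DMSO, positive control TFP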
The depositor's hits bear a star.

`COc1ccc(S(=O)(=O)Nc2ccc3c(c2)CC(=O)N([C@@H](C)CO)C[C@H](C)[C@H](CN(C)Cc2ccc(Oc4ccccc4)cc2)O3)cc1` gave SIRT5 block 17.1* and S100A4 inh HTS 10.4.
O=c1cc2oc3cc(O)c(O)cc3c(-c3ccccc3[N+](=O)[O-])c-2cc1O was read as PKA-R2B act -1.9, CRFBP-R2 block 11.7, SIRT5 block 15.5*, PKA-R1A activ 0.4 and S100A4 inh HTS -1.8.
For O=C(NCCc1ccccc1)c1cc(S(=O)(=O)N2CCOCC2)ccc1F the results were PKA-R2B act 8.7, CRFBP-R2 block 13.1 and PKA-R1A activ -6.6.
COc1ccc(CNC(=O)N2CCN(c3ccccc3)CC2)cc1 was read as PKA-R2B act -11.8, CRFBP-R2 block -11.2, SIRT5 block 15.7*, PKA-R1A activ -2.5 and S100A4 inh HTS -0.8.
`COc1ccc(Cn2c(-c3ccco3)nc3c(c(=O)c4ccccc4n3C)c2=O)cc1` gave PKA-R2B act -7.8, CRFBP-R2 block 72.0*, SIRT5 block 0.8, PKA-R1A activ -3.8 and S100A4 inh HTS -0.9.
CC(C)NC(=O)N1CC2(C1)[C@@H](c1ccccc1)[C@@H](CO)N2C(=O)C1CC1 was read as SIRT5 block -4.7 and S100A4 inh HTS 2.2.
Screening Cc1ccc(S(=O)(=O)Nc2ccc3c(c2)C(=O)N([C@H](C)CO)C[C@H](C)[C@H](CN(C)C(=O)Nc2ccccc2)OCCCC[C@H](C)O3)cc1 returned SIRT5 block 6.1 and S100A4 inh HTS -12.7.
For CC(C)NC(=O)Nc1ccc2c(c1)C(=O)N([C@@H](C)CO)C[C@@H](C)[C@H](CN(C)Cc1ccccc1)O2 the results were SIRT5 block -6.9 and S100A4 inh HTS 0.9.
COC(=O)C(c1ccccc1)C1(O)CC(C)N(C)CC1C (stereo not drawn) was read as PKA-R2B act 0.1, CRFBP-R2 block 1.8, SIRT5 block 25.8*, PKA-R1A activ -16.4 and S100A4 inh HTS 0.3.
Screening Cc1ccc(S(=O)(=O)Nc2cc(C(=O)Nc3cc(C)cc(C)c3)ccc2Cl)cc1 returned PKA-R2B act -1.6, CRFBP-R2 block 55.2* and PKA-R1A activ -6.6.
For CCCNC(=O)N1CC(=O)N2[C@H](C1)[C@H](c1ccc(-c3ccncc3)cc1)[C@@H]2CO the results were SIRT5 block -1.2 and S100A4 inh HTS -0.3.
Screening N#C/C(=N\Nc1cccc([N+](=O)[O-])c1)C(=O)c1ccc(Br)cc1 returned PKA-R2B act -5.4, CRFBP-R2 block 51.7*, SIRT5 block 5.6, PKA-R1A activ -17.4 and S100A4 inh HTS -1.1.
For CCCC(=O)Nc1ccc2c(c1)OC[C@H](C)N(Cc1ccccc1)C[C@@H](C)[C@@H](OC)CN(C)C2=O the results were SIRT5 block 37.5* and S100A4 inh HTS -0.6.
Screening C[C@@H]1CN([C@@H](C)CO)C(=O)c2cc(-c3ccc(F)cc3)cnc2O[C@@H]1CN(C)CC1CC1 returned SIRT5 block -2.5 and S100A4 inh HTS -12.3.
Screening C[C@@H]1CCCCO[C@H](CN(C)S(=O)(=O)c2cn(C)cn2)[C@@H](C)CN([C@@H](C)CO)C(=O)c2cc(NC(=O)NC3CCCCC3)ccc2O1 returned SIRT5 block -0.8 and S100A4 inh HTS -3.9.
O=C(C[C@@H]1C[C@@H]2c3cc(NC(=O)NC4CCCC4)ccc3O[C@@H]2[C@H](CO)O1)NCc1ccncc1 was read as SIRT5 block 0.4 and S100A4 inh HTS -0.9.
For CC(C)N1CCN(Cc2cnc(-c3ccccc3)s2)CC1CCO (stereo not drawn) the results were PKA-R2B act 0.7, CRFBP-R2 block -3.4, SIRT5 block 22.0*, PKA-R1A activ -18.9 and S100A4 inh HTS 56.7.
For N#C/C(=C1\CCCN1)c1nc2ccccc2c(=O)[nH]1 the results were PKA-R2B act 2.0, CRFBP-R2 block 67.7* and PKA-R1A activ -6.2.
Screening C[C@H]1CCCCO[C@H](CN(C)C(=O)c2ccccc2)[C@@H](C)CN([C@@H](C)CO)C(=O)c2cc(NC(=O)NC3CCCCC3)ccc2O1 returned SIRT5 block 7.0 and S100A4 inh HTS 113.9*.
`Cc1cc(C)cc(Nc2cc(C)nc3nc(C)nn23)c1` gave PKA-R2B act 4.8, CRFBP-R2 block -11.9, SIRT5 block 15.8*, PKA-R1A activ 0.0 and S100A4 inh HTS -0.3.
C[C@@H]1CN([C@@H](C)CO)C(=O)Cc2cc(NC(=O)C3CCCCC3)ccc2O[C@@H]1CN(C)C was read as SIRT5 block 10.5 and S100A4 inh HTS 6.7.
For Cc1cc(/C=N/Nc2ccc([N+](=O)[O-])cn2)c(C)n1-c1ccccc1 the results were PKA-R2B act -8.7, CRFBP-R2 block -6.2 and PKA-R1A activ -14.5.
Screening C[C@H](CO)N1C[C@H](C)[C@H](CN(C)Cc2cccc(C(F)(F)F)c2)Oc2ncc(-c3ccc(F)cc3)cc2C1=O returned SIRT5 block 18.0* and S100A4 inh HTS 5.0.
Screening CCn1c(CCNC(=O)c2ccccc2Cl)n[nH]c1=S returned PKA-R2B act -0.4, CRFBP-R2 block 82.0* and PKA-R1A activ -6.6.
For CCc1ccc(NC(=S)NCc2ccccc2)cc1 the results were PKA-R2B act -7.5, CRFBP-R2 block 10.1, SIRT5 block -1.5, PKA-R1A activ 0.1 and S100A4 inh HTS -1.0.
`CCCC(=O)Nc1ccc2c(c1)C(=O)N(C)C[C@H](OC)[C@H](C)CN(CCC(F)(F)F)[C@@H](C)CO2` gave SIRT5 block 3.9 and S100A4 inh HTS 29.9.
For O=S(=O)(c1ccccc1)N1CC2(C1)[C@H](c1ccccc1)[C@H](CO)N2CCC(F)(F)F the results were SIRT5 block 17.0* and S100A4 inh HTS -14.7.
C[C@@H]1CN([C@H](C)CO)S(=O)(=O)c2ccc(/C=C/c3ccccc3)cc2O[C@H]1CN(C)C(=O)NC1CCCC1 was read as SIRT5 block 15.2* and S100A4 inh HTS -10.7.
Cc1nn(-c2ccccc2)c(C)c1/C=N/n1c(-c2ccncc2)n[nH]c1=S was read as PKA-R2B act -8.9, CRFBP-R2 block -52.4, SIRT5 block -4.4, PKA-R1A activ -7.8 and S100A4 inh HTS -1.1.

Source: PubChem BioAssay (several laboratories)
